In brackets after ≈: the same amount, converted by molar mass.
Assays:
Assay type in all cases: functional
Staphylococcus aureus [1] = experiment: Antibacterial activity against Staphylococcus aureus CMCC 26003 after 18 to 24 hrs by two-fold serial dilution method
Outline: (§1)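 Twofold serial dilution in agar media against Gram-positive and Gram-negative strains. Plates incubated at 35 °C for 18–24 h. MIC read as the lowest compound concentration giving complete inhibition of bacterial growth.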

[2] = system: Staphylococcus epidermidis; experiment: Antibacterial activity against methicillin-resistant Staphylococcus epidermidis 14-37 after 18 to 24 hrs by two-fold serial dilution method
Outline: (§2)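 Agar media, standard twofold serial dilution. MIC is the lowest concentration giving complete inhibition of bacterial growth after incubation at 35 °C for 18–24 h. Ciprofloxacin and levofloxacin were run as comparators.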

Staphylococcus aureus [3] = experiment: Antibacterial activity against methicillin-resistant Staphylococcus aureus 14-5 after 18 to 24 hrs by two-fold serial dilution method; outline: as §2
Klebsiella pneumoniae [4] = experiment: Antibacterial activity against extended-spectrum beta-lactamase producing Klebsiella pneumoniae 14-18 after 18 to 24 hrs by two-fold serial dilution method; outline: as §1
Klebsiella pneumoniae [5] = experiment: Antibacterial activity against Klebsiella pneumoniae 14-4 after 18 to 24 hrs by two-fold serial dilution method; outline: as §1
Escherichia coli [6] = experiment: Antibacterial activity against Escherichia coli 14-2 after 18 to 24 hrs by two-fold serial dilution method; outline: as §1
Enterococcus faecium [7] = experiment: Antibacterial activity against Enterococcus faecium 14-2 after 18 to 24 hrs by two-fold serial dilution method; outline: as §1
Klebsiella pneumoniae [8] = experiment: Antibacterial activity against extended-spectrum beta-lactamase producing Klebsiella pneumoniae 14-19 after 18 to 24 hrs by two-fold serial dilution method; outline: as §1
Pseudomonas aeruginosa [9] = experiment: Antibacterial activity against Pseudomonas aeruginosa ATCC 27853 after 18 to 24 hrs by two-fold serial dilution method; outline: as §1
Pseudomonas aeruginosa [10] = experiment: Antibacterial activity against Pseudomonas aeruginosa 14-14 after 18 to 24 hrs by two-fold serial dilution method; outline: as §1
Escherichia coli [11] = experiment: Antibacterial activity against Escherichia coli 14-1 after 18 to 24 hrs by two-fold serial dilution method; outline: as §1
Klebsiella pneumoniae [12] = experiment: Antibacterial activity against Klebsiella pneumoniae 14-1 after 18 to 24 hrs by two-fold serial dilution method; outline: as §1
Escherichia coli [13] = experiment: Antibacterial activity against Escherichia coli ATCC 25922 after 18 to 24 hrs by two-fold serial dilution method; outline: as §1
Klebsiella pneumoniae [14] = experiment: Antibacterial activity against extended-spectrum beta-lactamase producing Klebsiella pneumoniae 14-17 after 18 to 24 hrs by two-fold serial dilution method; outline: as §1
Streptococcus pneumoniae = experiment: Antibacterial activity against methicillin-resistant Streptococcus pneumoniae ATCC 19615 after 18 to 24 hrs by two-fold serial dilution method; outline: as §2
[15] = system: Staphylococcus epidermidis; experiment: Antibacterial activity against methicillin-sensitive Staphylococcus epidermidis 14-2 after 18 to 24 hrs by two-fold serial dilution method; outline: as §1
Escherichia coli [16] = experiment: Antibacterial activity against extended-spectrum beta-lactamase producing Escherichia coli 14-2 after 18 to 24 hrs by two-fold serial dilution method; outline: as §1
Staphylococcus aureus [17] = experiment: Antibacterial activity against methicillin-sensitive Staphylococcus aureus 14-4 after 18 to 24 hrs by two-fold serial dilution method; outline: as §1
Staphylococcus aureus [18] = experiment: Antibacterial activity against methicillin-sensitive Staphylococcus aureus 14-1 after 18 to 24 hrs by two-fold serial dilution method; outline: as §1
Klebsiella pneumoniae [19] = experiment: Antibacterial activity against Klebsiella pneumoniae 14-3 after 18 to 24 hrs by two-fold serial dilution method; outline: as §1
Pseudomonas aeruginosa [20] = experiment: Antibacterial activity against Pseudomonas aeruginosa 14-16 after 18 to 24 hrs by two-fold serial dilution method; outline: as §1
Enterococcus faecium [21] = experiment: Antibacterial activity against Enterococcus faecium 14-6 after 18 to 24 hrs by two-fold serial dilution method; outline: as §1
Staphylococcus aureus [22] = experiment: Antibacterial activity against methicillin-resistant Staphylococcus aureus 14-4 after 18 to 24 hrs by two-fold serial dilution method; outline: as §2
Enterococcus faecalis [23] = experiment: Antibacterial activity against Enterococcus faecalis 14-1 after 18 to 24 hrs by two-fold serial dilution method; outline: as §1
Pseudomonas aeruginosa [24] = experiment: Antibacterial activity against Pseudomonas aeruginosa 14-15 after 18 to 24 hrs by two-fold serial dilution method; outline: as §1
Staphylococcus aureus [25] = experiment: Antibacterial activity against methicillin-sensitive Staphylococcus aureus 14-3 after 18 to 24 hrs by two-fold serial dilution method; outline: as §1
[26] = system: Staphylococcus epidermidis; experiment: Antibacterial activity against methicillin-resistant Staphylococcus epidermidis 14-39 after 18 to 24 hrs by two-fold serial dilution method; outline: as §2
Klebsiella pneumoniae [27] = experiment: Antibacterial activity against Klebsiella pneumoniae 14-2 after 18 to 24 hrs by two-fold serial dilution method; outline: as §1
Enterococcus faecium [28] = experiment: Antibacterial activity against Enterococcus faecium 14-5 after 18 to 24 hrs by two-fold serial dilution method; outline: as §1
[29] = system: Staphylococcus epidermidis; experiment: Antibacterial activity against methicillin-resistant Staphylococcus epidermidis 14-22 after 18 to 24 hrs by two-fold serial dilution method; outline: as §2
[30] = system: Staphylococcus epidermidis; experiment: Antibacterial activity against methicillin-resistant Staphylococcus epidermidis 14-21 after 18 to 24 hrs by two-fold serial dilution method; outline: as §2
Escherichia coli [31] = experiment: Antibacterial activity against extended-spectrum beta-lactamase producing Escherichia coli 14-1 after 18 to 24 hrs by two-fold serial dilution method; outline: as §1
Enterococcus faecalis [32] = experiment: Antibacterial activity against Enterococcus faecalis 14-2 after 18 to 24 hrs by two-fold serial dilution method; outline: as §1
Pseudomonas aeruginosa [33] = experiment: Antibacterial activity against Pseudomonas aeruginosa 14-9 after 18 to 24 hrs by two-fold serial dilution method; outline: as §1

SMILES	MIC (Staphylococcus aureus [1]) [µg/mL]	MIC [2] [µg/mL]	MIC (Klebsiella pneumoniae [5]) [µg/mL]	MIC (Enterococcus faecium [7]) [µg/mL]	MIC (Klebsiella pneumoniae [8]) [µg/mL]	MIC (Klebsiella pneumoniae [12]) [µg/mL]	MIC (Escherichia coli [13]) [µg/mL]	MIC [15] [µg/mL]	MIC (Staphylococcus aureus [17]) [µg/mL]	MIC (Staphylococcus aureus [18]) [µg/mL]	MIC (Klebsiella pneumoniae [19]) [µg/mL]	MIC (Enterococcus faecium [21]) [µg/mL]	MIC (Staphylococcus aureus [22]) [µg/mL]	MIC (Enterococcus faecalis [23]) [µg/mL]	MIC [26] [µg/mL]	MIC (Klebsiella pneumoniae [27]) [µg/mL]	MIC (Enterococcus faecium [28]) [µg/mL]	MIC [29] [µg/mL]	MIC [30] [µg/mL]	MIC (Enterococcus faecalis [32]) [µg/mL]	also measured
O=C(O)c1cn(C2CC2)c2nc(N3C/C(=N/OCc4ccccc4)C(CNC4CC4)C3)c(F)cc2c1=O (configuration not stated)	< 0.008	16 (≈ 31.6 µM)	> 128	16 (≈ 31.6 µM)	128 (≈ 253 µM)	64 (≈ 127 µM)	4 (≈ 7.91 µM)	64 (≈ 127 µM)	8 (≈ 15.8 µM)	8 (≈ 15.8 µM)	128 (≈ 253 µM)	8 (≈ 15.8 µM)	> 128	64 (≈ 127 µM)	32 (≈ 63.3 µM)	64 (≈ 127 µM)	32 (≈ 63.3 µM)	16 (≈ 31.6 µM)	16 (≈ 31.6 µM)	1 (≈ 1.98 µM)	MIC (Staphylococcus aureus [3]): 16 µg/mL (≈ 31.6 µM); MIC (Klebsiella pneumoniae [4]): 128 µg/mL (≈ 253 µM); MIC (Escherichia coli [6]): > 128 µg/mL; MIC (Pseudomonas aeruginosa [9]): 64 µg/mL (≈ 127 µM); MIC (Pseudomonas aeruginosa [10]): 64 µg/mL (≈ 127 µM); MIC (Escherichia coli [11]): > 128 µg/mL; MIC (Klebsiella pneumoniae [14]): 128 µg/mL (≈ 253 µM); MIC (Streptococcus pneumoniae): 8 µg/mL (≈ 15.8 µM); MIC (Escherichia coli [16]): > 128 µg/mL; MIC (Pseudomonas aeruginosa [20]): 64 µg/mL (≈ 127 µM); MIC (Pseudomonas aeruginosa [24]): 128 µg/mL (≈ 253 µM); MIC (Staphylococcus aureus [25]): 4 µg/mL (≈ 7.91 µM); MIC (Escherichia coli [31]): 32 µg/mL (≈ 63.3 µM); MIC (Pseudomonas aeruginosa [33]): 64 µg/mL (≈ 127 µM)
O=C(O)c1cn(C2CC2)c2cc(N3CCNCC3)c(F)cc2c1=O [CIPROFLOXACIN]	0.5 (≈ 1.51 µM)	128 (≈ 386 µM)	32 (≈ 96.6 µM)	32 (≈ 96.6 µM)	64 (≈ 193 µM)	32 (≈ 96.6 µM)	< 0.008	> 128	0.5 (≈ 1.51 µM)	32 (≈ 96.6 µM)	> 128	> 128	> 128	64 (≈ 193 µM)	128 (≈ 386 µM)	16 (≈ 48.3 µM)	128 (≈ 386 µM)	128 (≈ 386 µM)	64 (≈ 193 µM)	1 (≈ 3.02 µM)	MIC (Klebsiella pneumoniae [4]): 0.5 µg/mL (≈ 1.51 µM); MIC (Pseudomonas aeruginosa [10]): 1 µg/mL (≈ 3.02 µM); MIC (Klebsiella pneumoniae [14]): 0.5 µg/mL (≈ 1.51 µM); MIC (Streptococcus pneumoniae): 2 µg/mL (≈ 6.04 µM); MIC (Pseudomonas aeruginosa [20]): 1 µg/mL (≈ 3.02 µM); MIC (Pseudomonas aeruginosa [24]): 1 µg/mL (≈ 3.02 µM)
C[C@H]1COc2c(N3CCN(C)CC3)c(F)cc3c(=O)c(C(=O)O)cn1c23.C[C@H]1COc2c(N3CCN(C)CC3)c(F)cc3c(=O)c(C(=O)O)cn1c23.O [LEVOFLOXACIN]	0.25	64	16	32	64	16	0.125	> 128	0.5	8	32	64	64	128	64	8	64	32	64	1	MIC (Staphylococcus aureus [3]): 8 µg/mL; MIC (Escherichia coli [6]): 8 µg/mL; MIC (Escherichia coli [11]): 8 µg/mL; MIC (Escherichia coli [16]): 8 µg/mL; MIC (Staphylococcus aureus [25]): 0.125 µg/mL; MIC (Escherichia coli [31]): 4 µg/mL; MIC (Pseudomonas aeruginosa [33]): 0.5 µg/mL

Source: ChEMBL document CHEMBL3734675, “Synthesis, antimycobacterial and antibacterial activity of fluoroquinolone derivatives containing an 3-alkoxyimino-4-(cyclopropylanimo)methylpyrrolidine moiety” (2015)
